Laboratory results: ChEMBL document CHEMBL1240350, “In vitro activity of CEM-101 against Streptococcus pneumoniae and Streptococcus pyogenes with defined macrolide resistance mechanisms” (Antimicrob Agents Chemother, 2010)
Converted amounts (≈) assume the structure as drawn.

Experiments:
Format in all cases: functional
Streptococcus pneumoniae [1] = assay: Antibacterial activity against Streptococcus pneumoniae harboring mutation in 23S rRNA after overnight incubation by agar dilution method
Procedure, shortened: (§1)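 Clinical isolates collected 1998–2008, with macrolide-resistance genes confirmed by PCR. MICs by agar dilution on Mueller-Hinton agar with 5% sheep blood. Inoculum 10^4 CFU/spot, incubated overnight at 35°C in ambient air. S. pneumoniae ATCC 49619 was the quality-control strain in every run.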

Streptococcus pyogenes [2] = assay: Antibacterial activity against macrolide-resistant Streptococcus pyogenes harboring erm(A) gene after overnight incubation by agar dilution method
Procedure, shortened: (§2)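 Agar dilution MICs on Mueller-Hinton agar with 5% sheep blood. Inoculum 10^4 CFU/spot, incubated overnight at 35°C in ambient air. Clinical S. pneumoniae or group A streptococcal isolates; resistance genotypes (erm(B), erm(A), mef(A)/mef(E)) were assigned by PCR. S. pneumoniae ATCC 49619 served as QC strain in each run. Range, MIC50 and MIC90 reported per phenotype group.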

Streptococcus pyogenes [3] = assay: Antibacterial activity against Streptococcus pyogenes harboring erm(B) gene after overnight incubation by agar dilution method; procedure, shortened: as §1
Streptococcus pneumoniae [4] = assay: Antibacterial activity against Streptococcus pneumoniae harboring erm(A) gene after overnight incubation by agar dilution method; procedure, shortened: as §1
Streptococcus pyogenes [5] = assay: Antibacterial activity against Streptococcus pyogenes harboring erm(A) gene after overnight incubation by agar dilution method; procedure, shortened: as §1
Streptococcus pyogenes [6] = assay: Antibacterial activity against macrolide-susceptible Streptococcus pyogenes after overnight incubation by agar dilution method
Procedure, shortened: (§3)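 Agar dilution on Mueller-Hinton agar supplemented with 5% sheep blood, inoculum 10^4 CFU/spot, read after overnight incubation at 35°C in ambient air. Clinical isolates with defined genotypes; S. pneumoniae ATCC 49619 quality control strain included in each run. MIC50/MIC90 are MICs inhibiting 50% and 90% of isolates.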

Streptococcus pyogenes [7] = assay: Antibacterial activity against Streptococcus pyogenes harboring mutation in L4 ribosomal protein after overnight incubation by agar dilution method; procedure, shortened: as §1
Streptococcus pneumoniae [8] = assay: Antibacterial activity against quinolone-resistant Streptococcus pneumoniae after overnight incubation by agar dilution method
Procedure, shortened: (§4)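 Agar dilution on Mueller-Hinton agar supplemented with 5% sheep blood. Inoculum 10^4 CFU/spot, incubated overnight at 35°C in ambient air. Test strains were clinical pneumococcal isolates. S. pneumoniae ATCC 49619 was included as the quality control strain in each run. MIC range, MIC50 and MIC90 were reported for each susceptibility category.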

Streptococcus pneumoniae [9] = assay: Antibacterial activity against macrolide-resistant Streptococcus pneumoniae harboring erm(B) gene after overnight incubation by agar dilution method; procedure, shortened: as §2
Streptococcus pneumoniae [10] = assay: Antibacterial activity against penicillin-susceptible Streptococcus pneumoniae after overnight incubation by agar dilution method; procedure, shortened: as §4
Streptococcus pneumoniae [11] = assay: Antibacterial activity against Streptococcus pneumoniae harboring erm(B) gene after overnight incubation by agar dilution method; procedure, shortened: as §1
Streptococcus pneumoniae [12] = assay: Antibacterial activity against macrolide-resistant Streptococcus pneumoniae harboring mef(A) gene after overnight incubation by agar dilution method; procedure, shortened: as §2
Streptococcus pyogenes [13] = assay: Antibacterial activity against macrolide-resistant Streptococcus pyogenes harboring erm(B) gene after overnight incubation by agar dilution method; procedure, shortened: as §2
Streptococcus pneumoniae [14] = assay: Antibacterial activity against macrolide-susceptible Streptococcus pneumoniae after overnight incubation by agar dilution method; procedure, shortened: as §2
Streptococcus pneumoniae [15] = assay: Antibacterial activity against penicillin-resistant Streptococcus pneumoniae after overnight incubation by agar dilution method; procedure, shortened: as §4
Streptococcus pneumoniae [16] = assay: Antibacterial activity against Streptococcus pneumoniae harboring mutation in L4 ribosomal protein after overnight incubation by agar dilution method; procedure, shortened: as §1
Streptococcus pyogenes [17] = assay: Antibacterial activity against macrolide-resistant Streptococcus pyogenes harboring mef(A) gene after overnight incubation by agar dilution method; procedure, shortened: as §2
Streptococcus pneumoniae [18] = assay: Antibacterial activity against macrolide-resistant Streptococcus pneumoniae harboring mutation in L4 ribosomal protein after overnight incubation by agar dilution method; procedure, shortened: as §2
Streptococcus pneumoniae [19] = assay: Antibacterial activity against penicillin-intermediate Streptococcus pneumoniae after overnight incubation by agar dilution method; procedure, shortened: as §3
Streptococcus pneumoniae [20] = assay: Antibacterial activity against Streptococcus pneumoniae harboring mef(A) gene after overnight incubation by agar dilution method; procedure, shortened: as §1
Streptococcus pyogenes [21] = assay: Antibacterial activity against Streptococcus pyogenes harboring mef(A) gene after overnight incubation by agar dilution method; procedure, shortened: as §1
Streptococcus pneumoniae [22] = assay: Antibacterial activity against Streptococcus pneumoniae harboring erm(B) and mef(A) gene after overnight incubation by agar dilution method; procedure, shortened: as §1
Streptococcus pneumoniae [23] = assay: Antibacterial activity against macrolide-resistant Streptococcus pneumoniae harboring erm(B) and mef(A) gene after overnight incubation by agar dilution method; procedure, shortened: as §2
Streptococcus pneumoniae [24] = assay: Antibacterial activity against quinolone-susceptible Streptococcus pneumoniae after overnight incubation by agar dilution method; procedure, shortened: as §4

COc1c(N2C[C@@H]3CCCN[C@@H]3C2)c(F)cc2c(=O)c(C(=O)O)cn(C3CC3)c12 [MOXIFLOXACIN]
MIC (Streptococcus pneumoniae [1]): 0.25 µg/mL (≈ 0.623 µM)
MIC50 (Streptococcus pyogenes [2]): 0.25 µg/mL (≈ 0.623 µM)
MIC90 (Streptococcus pyogenes [2]): 0.25 µg/mL (≈ 0.623 µM)
MIC50 (Streptococcus pyogenes [3]): 0.25 µg/mL (≈ 0.623 µM)
MIC90 (Streptococcus pyogenes [3]): 0.25 µg/mL (≈ 0.623 µM)
MIC (Streptococcus pneumoniae [4]): 0.25 µg/mL (≈ 0.623 µM)
MIC50 (Streptococcus pyogenes [5]): 0.25 µg/mL (≈ 0.623 µM)
MIC90 (Streptococcus pyogenes [5]): 0.25 µg/mL (≈ 0.623 µM)
MIC50 (Streptococcus pyogenes [6]): 0.25 µg/mL (≈ 0.623 µM)
MIC90 (Streptococcus pyogenes [6]): 0.25 µg/mL (≈ 0.623 µM)
MIC (Streptococcus pyogenes [7]): 0.25 µg/mL (≈ 0.623 µM)
MIC50 (Streptococcus pneumoniae [8]): 4 µg/mL (≈ 9.96 µM)
MIC90 (Streptococcus pneumoniae [8]): 4 µg/mL (≈ 9.96 µM)
MIC50 (Streptococcus pneumoniae [9]): 0.25 µg/mL (≈ 0.623 µM)
MIC90 (Streptococcus pneumoniae [9]): 0.5 µg/mL (≈ 1.25 µM)
MIC50 (Streptococcus pneumoniae [10]): 0.5 µg/mL (≈ 1.25 µM)
MIC90 (Streptococcus pneumoniae [10]): 4 µg/mL (≈ 9.96 µM)
MIC50 (Streptococcus pneumoniae [11]): 0.25 µg/mL (≈ 0.623 µM)
MIC90 (Streptococcus pneumoniae [11]): 0.5 µg/mL (≈ 1.25 µM)
MIC50 (Streptococcus pneumoniae [12]): 0.25 µg/mL (≈ 0.623 µM)
MIC90 (Streptococcus pneumoniae [12]): 0.5 µg/mL (≈ 1.25 µM)
MIC50 (Streptococcus pyogenes [13]): 0.25 µg/mL (≈ 0.623 µM)
MIC90 (Streptococcus pyogenes [13]): 0.25 µg/mL (≈ 0.623 µM)

CC1(C)S[C@@H]2[C@H](NC(=O)Cc3ccccc3)C(=O)N2[C@H]1C(=O)O [PENICILLIN G]
MIC50 (Streptococcus pneumoniae [14]): 1 µg/mL (≈ 2.99 µM)
MIC90 (Streptococcus pneumoniae [14]): 2 µg/mL (≈ 5.98 µM)
MIC50 (Streptococcus pneumoniae [15]): 4 µg/mL (≈ 12 µM)
MIC90 (Streptococcus pneumoniae [15]): 8 µg/mL (≈ 23.9 µM)
MIC (Streptococcus pneumoniae [1]): 0.015 µg/mL (≈ 0.0449 µM)
MIC50 (Streptococcus pyogenes [2]): 0.015 µg/mL (≈ 0.0449 µM)
MIC90 (Streptococcus pyogenes [2]): 0.015 µg/mL (≈ 0.0449 µM)
MIC50 (Streptococcus pneumoniae [16]): 4 µg/mL (≈ 12 µM)
MIC90 (Streptococcus pneumoniae [16]): 16 µg/mL (≈ 47.8 µM)
MIC50 (Streptococcus pyogenes [17]): 0.015 µg/mL (≈ 0.0449 µM)
MIC90 (Streptococcus pyogenes [17]): 0.03 µg/mL (≈ 0.0897 µM)
MIC50 (Streptococcus pyogenes [3]): 0.015 µg/mL (≈ 0.0449 µM)
MIC90 (Streptococcus pyogenes [3]): 0.015 µg/mL (≈ 0.0449 µM)
MIC (Streptococcus pneumoniae [4]): 0.03 µg/mL (≈ 0.0897 µM)
MIC50 (Streptococcus pneumoniae [18]): 4 µg/mL (≈ 12 µM)
MIC90 (Streptococcus pneumoniae [18]): 16 µg/mL (≈ 47.8 µM)
MIC50 (Streptococcus pyogenes [5]): 0.015 µg/mL (≈ 0.0449 µM)
MIC90 (Streptococcus pyogenes [5]): 0.015 µg/mL (≈ 0.0449 µM)
MIC50 (Streptococcus pneumoniae [19]): 0.5 µg/mL (≈ 1.5 µM)
MIC90 (Streptococcus pneumoniae [19]): 1 µg/mL (≈ 2.99 µM)
MIC50 (Streptococcus pyogenes [6]): 0.015 µg/mL (≈ 0.0449 µM)
MIC90 (Streptococcus pyogenes [6]): 0.015 µg/mL (≈ 0.0449 µM)
MIC (Streptococcus pyogenes [7]): 0.015 µg/mL (≈ 0.0449 µM)
MIC50 (Streptococcus pneumoniae [20]): 0.125 µg/mL (≈ 0.374 µM)
MIC90 (Streptococcus pneumoniae [20]): 4 µg/mL (≈ 12 µM)
MIC50 (Streptococcus pyogenes [21]): 0.015 µg/mL (≈ 0.0449 µM)
MIC90 (Streptococcus pyogenes [21]): 0.03 µg/mL (≈ 0.0897 µM)
MIC50 (Streptococcus pneumoniae [22]): 2 µg/mL (≈ 5.98 µM)
MIC90 (Streptococcus pneumoniae [22]): 4 µg/mL (≈ 12 µM)
MIC50 (Streptococcus pneumoniae [8]): 0.25 µg/mL (≈ 0.748 µM)
MIC90 (Streptococcus pneumoniae [8]): 4 µg/mL (≈ 12 µM)
MIC50 (Streptococcus pneumoniae [23]): 2 µg/mL (≈ 5.98 µM)
MIC90 (Streptococcus pneumoniae [23]): 4 µg/mL (≈ 12 µM)
MIC50 (Streptococcus pneumoniae [9]): 1 µg/mL (≈ 2.99 µM)
MIC90 (Streptococcus pneumoniae [9]): 4 µg/mL (≈ 12 µM)
MIC50 (Streptococcus pneumoniae [24]): 1 µg/mL (≈ 2.99 µM)
MIC90 (Streptococcus pneumoniae [24]): 4 µg/mL (≈ 12 µM)
MIC50 (Streptococcus pneumoniae [10]): 0.03 µg/mL (≈ 0.0897 µM)
MIC90 (Streptococcus pneumoniae [10]): 0.06 µg/mL (≈ 0.179 µM)
MIC50 (Streptococcus pneumoniae [11]): 1 µg/mL (≈ 2.99 µM)
MIC90 (Streptococcus pneumoniae [11]): 4 µg/mL (≈ 12 µM)
MIC50 (Streptococcus pneumoniae [12]): 0.125 µg/mL (≈ 0.374 µM)
MIC90 (Streptococcus pneumoniae [12]): 4 µg/mL (≈ 12 µM)
MIC50 (Streptococcus pyogenes [13]): 0.015 µg/mL (≈ 0.0449 µM)
MIC90 (Streptococcus pyogenes [13]): 0.015 µg/mL (≈ 0.0449 µM)
